Legend:
[1] = test system: L1210; test: Percentage of spermine (after 48 hr exposure to 500 uM) in L1210 cells.; type: functional, Mus musculus
In short: (§1)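 Log-phase L1210 cells were treated for 48 h with analogue at two concentrations. Cells were washed twice in cold RPMI-1640 and extracted with 0.6 N HClO4. Putrescine, spermidine and spermine were quantified by HPLC of dansyl derivatives and given as percent of untreated controls. Runs were in triplicate with untreated controls.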

[2] = Effect on ornithine decarboxylase (ODC) tested at 1 uM at 4 hour in L1210 cells; type: functional, Mus musculus
In short: (§2)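 L1210 cells were exposed to 1 μM analogue, for 4 h (ODC) or 6 h (AdoMetDC). Activity was measured as 14CO2 released from [14C]carboxyl-labelled L-ornithine (ODC) or S-adenosyl-L-methionine (AdoMetDC) and given as percent of untreated control. Each run included DEHSPM-treated positive controls. Values are the mean of at least three experiments.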

[3] = test system: L1210; test: Percentage of putrescine (after 48 hr exposure to 100 uM) in L1210 cells.; type: functional, Mus musculus; in short: as §1
[4] = test system: L1210; test: Percentage of putrescine after 48 hr exposure to the compound (500 uM ) in L1210 cells; type: functional, Mus musculus; in short: as §1
[5] = test system: L1210; test: Intracellular levels in L1210 cells following 500 uM exposure.; type: functional, Mus musculus
In short: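 L1210 cells were grown 48 h in medium containing 500 μM analogue. Cellular contents were analysed by HPLC of dansyl derivatives and given as pmol/10^6 cells, as parent drug and metabolites with the % of total drug in the cell.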

[6] = test system: L1210; test: Percentage of spermine (after 48 hr exposure to 100 uM) in L1210 cells.; type: functional, Mus musculus; in short: as §1
[7] = test system: L1210; test: Growth inhibitory activity against L1210 cells (48h); type: functional, cell-based; settings: Mus musculus, L1210, 48 h
In short: (§3)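 Murine L1210 leukemia cells were kept in log growth in RPMI-1640 with 10% fetal calf serum or NuSerum, HEPES-MOPS buffer and 1 mM aminoguanidine. IC50 is the concentration giving 50% of untreated control growth, as the mean of at least two experiments.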

[8] = test system: L1210; test: Growth inhibitory activity against L1210 cells (96h); type: functional, cell-based; settings: Mus musculus, L1210, 96 h; in short: as §3
[9] = target: Spermidine/spermine N(1)-acetyltransferase (SAT) (Mus musculus) (UniProt Q6P8J2+P48026); test: Effect on Spermidine/Spermine-Acetyltransferase (SSAT ) at 10 uM at 48 hour in L1210 cells; type: functional, cell-based
Sequence of Spermidine/spermine N(1)-acetyltransferase (SAT) (Mus musculus) (P48026 whole entry, looked up): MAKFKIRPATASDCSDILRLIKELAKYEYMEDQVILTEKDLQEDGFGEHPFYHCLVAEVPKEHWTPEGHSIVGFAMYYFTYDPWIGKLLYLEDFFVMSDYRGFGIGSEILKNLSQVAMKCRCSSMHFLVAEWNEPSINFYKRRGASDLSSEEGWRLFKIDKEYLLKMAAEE
Sequence of Spermidine/spermine N(1)-acetyltransferase (SAT) (Mus musculus) (Q6P8J2 whole entry, looked up): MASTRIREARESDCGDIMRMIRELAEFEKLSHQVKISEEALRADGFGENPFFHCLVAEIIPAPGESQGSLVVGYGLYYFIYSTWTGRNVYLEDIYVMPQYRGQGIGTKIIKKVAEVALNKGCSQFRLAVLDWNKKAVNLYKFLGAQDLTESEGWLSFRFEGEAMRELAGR
In short: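 L1210 cells were exposed to 10 μM triamine for 48 h. SSAT activity was taken as [14C]N1-acetylspermidine formed from spermidine and [14C]acetyl-CoA, given as percent of untreated control. DENSPM-treated cells served as positive control. Values are the mean of at least three experiments.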

[10] = Binding affinity values for polyamine transporter was determined
[11] = target: T1, S-adenosylmethionine decarboxylase proenzyme 1 (Mus musculus) (UniProt P0DMN7); test: Effect on S-Adenosyl-methionine decarboxylase (AdoMetDC) tested at 1 uM at 6 hour in L1210 cells; type: functional, cell-based; in short: as §2
T1 sequence (whole entry): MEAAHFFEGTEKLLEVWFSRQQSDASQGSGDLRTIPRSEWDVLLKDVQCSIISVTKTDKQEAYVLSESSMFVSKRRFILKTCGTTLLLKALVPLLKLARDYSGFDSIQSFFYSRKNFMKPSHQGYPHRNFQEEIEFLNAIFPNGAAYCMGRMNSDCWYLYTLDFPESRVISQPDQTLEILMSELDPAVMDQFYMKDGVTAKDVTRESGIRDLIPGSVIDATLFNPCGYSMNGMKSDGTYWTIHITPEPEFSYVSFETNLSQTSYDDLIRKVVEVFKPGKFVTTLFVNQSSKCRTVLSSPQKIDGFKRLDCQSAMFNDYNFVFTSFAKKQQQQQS

[12] = test system: L1210; test: Percentage of spermidine (after 48 hr exposure to 100 uM) in L1210 cells.
[13] = test system: L1210; test: Percentage of spermidine (after 48 hr exposure to 500 uM) in L1210 cells.
[14] = test system: L1210; test: Percentage of spermine after 48 hr exposure to the compound (500(15)uM ) in L1210 cells; type: functional, Mus musculus
In short: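 Log-phase murine L1210 leukemia cells (RPMI-1640, 10% fetal calf serum or NuSerum, HEPES-MOPS buffer, 1 mM aminoguanidine) exposed 48 h to analogue at two concentrations. Cells washed twice in cold RPMI-1640 and extracted with 0.6 N HClO4. Spermine in extracts quantified by HPLC of DANSYL derivatives and expressed as percent of untreated controls. Triplicate flasks per condition.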

[15] = test system: L1210; test: Percentage of putrescine after 48 hr exposure to the compound (100(3)uM ) in L1210 cells; type: functional, Mus musculus; in short: as §1
[16] = test system: L1210; test: Percentage of spermidine after 48 hr of exposure to the compound (100(3)uM ) in L1210 cells; type: functional, Mus musculus; in short: as §1
[17] = test system: L1210; test: Percentage of spermidine after 48 hr of exposure to the compound (500(15)uM ) in L1210 cells; type: functional, Mus musculus; in short: as §1
[18] = test system: L1210; test: Percentage of putrescine after 48 hr exposure to the compound (500(15)uM ) in L1210 cells; type: functional, Mus musculus; in short: as §1
[19] = The chronic lethal dose administered as intraperitoneal injection in mice; type: ADME; settings: mouse, in vivo, ip
In short: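 Female CD-1 mice, 10–12 weeks old. Analogue given as hydrochloride salt by ip injection three times daily for 6 days (18 doses). Appetite, weight and appearance monitored daily, and lethality scored 10 days after the final dose.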

IC50 [7] [µM]	IC50 [8] [µM]	SSAT [9] [%]	Ki [10] [µM]	AdoMetDC [11] [%]	SMILES	Polyamine [1] [%]	ODC [2] [%]	Polyamine [3] [%]	Polyamine [4] [%]	Picoequivalents of amine/10e6 cells [5]	Polyamine [6] [%]	Spermidine % [12] [%]	Spermidine % [13] [%]	Polyamine [14] [%]	Polyamine [15] [%]	Polyamine [16] [%]	Polyamine [17] [%]	Polyamine [18] [%]	LD50 [19] [mg/kg/day]
100	0.6	570	5	59	CCCNCCCCNCCCCN	66	20	0	0	20550	82	2	0	–	–	–	–	–	–
> 100	4.8	250	60	41	CNCCCNCCCNC	48	17	0	0	18400	58	9	6	–	–	–	–	–	–
> 100	60	220	125	99	CCCNCCCNCCCNCCC	–	100	70	68	15010	96	76	71	–	–	–	–	–	–
> 100	33	1030	26	107	CCCNCCCCNCCCNCCC	–	75	–	–	15330	–	–	–	99	6	35	12	0	–
> 100	40	400	7	54	CCNCCCCNCCCN	61	17	0	0	17990	84	26	15	–	–	–	–	–	–
> 100	4	430	8.6	58	CCNCCCNCCCCN	53	10	0	0	16990	80	25	14	–	–	–	–	–	–
> 100	6	90	87	123	CCCNCCCCCNCCCCCNCCC	–	73	59	51	13910	97	73	69	–	–	–	–	–	–
> 100	0.18	410	1.4	57	NCCCCCNCCCCN	35	19	0	–	–	53	1	0	–	–	–	–	–	–
> 100	100	470	33	38	CCCNCCCNCCCN	49	33	0	0	17710	56	29	15	–	–	–	–	–	–
> 100	28	1200	3	56	CCCNCCCNCCCCN	72	18	0	0	18250	90	25	15	–	–	–	–	–	–
> 100	6	420	67	123	CCCNCCCCNCCCCNCCC	–	86	0	0	15990	–	19	7	–	–	–	–	–	–
> 100	55	500	8.5	64	CCCNCCCCNCCCN	95	14	0	0	19590	–	33	16	–	–	–	–	–	–
> 100	> 100	160	2.2	43	NCCCCNCCCN [SPERMIDINE]	–	16	0	0	–	–	–	–	–	–	–	–	–	–
100	1.2	80	75	86	CCCNCCCCCNCCCCNCCC	–	83	0	0	15150	–	40	31	–	–	–	–	–	–
> 100	0.9	510	5.5	86	CNCCCCNCCCCNC	–	20	0	0	20340	–	3	0	–	–	–	–	–	–
100	0.4	90	14	88	NCCCCCNCCCCCN	20	16	0	0	–	33	0	0	–	–	–	–	–	–
> 100	> 100	390	34	58	CCNCCCNCCCN	–	42	–	–	–	–	–	–	–	–	–	–	–	–
–	–	–	–	–	CCNCCCCNCCCCCNCCCCNCC	–	–	–	–	–	–	–	–	–	–	–	–	–	48
> 100	1.7	270	5.1	68	CNCCCCNCCCNC	54	22	0	0	16090	58	5	0	–	–	–	–	–	–

SMILES	IC50 [7] [µM]	IC50 [8] [µM]	SSAT [9] [%]	Ki [10] [µM]	AdoMetDC [11] [%]	Polyamine [1] [%]	ODC [2] [%]	Polyamine [3] [%]	Polyamine [4] [%]	Picoequivalents of amine/10e6 cells [5]	Polyamine [6] [%]	Spermidine % [12] [%]	Spermidine % [13] [%]	Polyamine [14] [%]	Polyamine [15] [%]	Polyamine [16] [%]	Polyamine [17] [%]	Polyamine [18] [%]	LD50 [19] [mg/kg/day]
CCNCCCCCNCCCCNCCCCCNCC	0.4	–	–	–	–	–	–	–	–	–	–	–	–	–	–	–	–	–	36
NCCCCNCCCCN	> 100	3	430	3.4	54	21	11	0	–	–	32	4	2	–	–	–	–	–	–

From ChEMBL document CHEMBL1130028, “A comparison of structure-activity relationships between spermidine and spermine analogue antineoplastics” (J Med Chem, 1997)
